Where two headings read alike, the source gives them in different places. *1 amine or outer side, *2 acyl side, *3 side chain or, on linkers, in order; H or OH if unused. Where a SMILES comes first, the peptide text is derived from it. [ ]: non-standard residue; d: D form. The star is where a group is joined. X1 = CCC(=O)C[C@H](O)C[C@@H](C)C[C@H](N[*:1])C(=O)[*:2]; Hexenoyl(2E,4S-Me) = CC[C@H](C)/C=C/C(=O)*; Leu(3R-OH) = CC(C)[C@@H](O)[C@H](N)C(=O)O; NH((S)CH(Me)CH2NMe2) = C[C@@H](CN(C)C)N*; Pro(4S-Me) = C[C@@H]1CN[C@H](C(=O)O)C1; NH(1-CH2NMe2-cBu) = CN(C)CC1(N*)CCC1; Oxazole4CO(2-Me) = Cc1nc(C(=O)*)co1; hCha = N[C@@H](CCC1CCCCC1)C(=O)O; NMeL = CN[C@@H](CC(C)C)C(=O)O; Aib = CC(C)(N)C(=O)O; βAla = NCCC(=O)O

Data on 5 compounds can be found in article PMC8360131 (Angewandte Chemie (International Ed. in English), 2021).

Data set [1] concerns T. brucei. The settings on record: cited from earlier work.
In data set [2] the test system is T. brucei. The settings on record: cited from earlier work. This is another data set of the same source.
For data set [3], the system named is Leishmania donovani axenic amastigotes (strain MHOM/ET/67/L82). Kind of data set: L. donovani axenic amastigotes resazurin assay. It is filed as cell-based. Background: The colour change of resazurin is a common sign of viable cells or microbes.
Data set [4] relates to bacteria, fungi, and cancer cells. Conditions: cited from earlier work.
Data set [5] relates to T. b. brucei bloodstream forms. Kind of data set: TMRE mitochondrial membrane potential assay. Type of data set: cell-based. An outline of the steps:
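The mitochondrial membrane potential of bloodstream-form T. b. brucei (NYsm) was quantified with the potential-sensitive dye TMRE, before and after test compound treatment. TMRE fluorescence was expressed relative to control parasites. CCCP served as positive control.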

Data set [6] concerns T. b. brucei bloodstream forms. The data set is described as follows: MitoTracker fluorescence microscopy. It is filed as cell-based. Conditions: 24 h treatment; 4 and 5 at 40 nM final concentration. An outline of the steps: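 Bloodstream-form T. b. brucei (NYsm strain) were exposed to test compound for 24 h, some at 40 nM final concentration. Cells were then incubated with the mitochondrial membrane potential-dependent dye MitoTracker, co-stained with DAPI and anti-ATOM40, and examined by fluorescence microscopy with DIC imaging. Untreated parasites were stained in parallel.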

Data set [7] concerns Trypanosoma cruzi (Tulahuen strain C2C4). Kind of data set: T. cruzi assay in L6 cells. It is filed as cell-based. The settings on record: read-out: T. cruzi; intracellular.
The next data set concerns Plasmodium falciparum. The settings on record: read-out: IC50 Plasmodium falciparum; cited from earlier work.
Data set [8] has as its system T. b. brucei 427 bloodstream forms. The data set is described as follows: T. b. brucei bloodstream form resazurin IC50 assay. It is filed as cell-based. The settings on record: read-out: activity on T. b. brucei; 72 h exposure.
In data set [9] the test system is Leishmania donovani intracellular amastigotes. The data set is described as follows: L. donovani intracellular amastigotes in macrophages. Type of data set: cell-based. Conditions: read-out: L. donovani. Macrophage, mouse peritoneal macrophages.
The conditions of data set [10]: mice; cited from earlier work.
In a further data set the test system is Trypanosoma brucei. Conditions: read-out: IC50 Trypanosoma brucei; cited from earlier work.
Setting [11] is: read-out: L. donovani. axenic amastigotes, range in parentheses.

leucinostatin B [leucinostatin B (1 b)]: the “mean duration of survival compared to untreated mice” value in the data set with T. brucei [1] (4×0.3 mg kg^−1 ip) is “slightly increased”. For the same compound, the mice cured result is on record as “no mice were cured” with T. brucei [1] (4×0.3 mg kg^−1 ip) and “one of 4 mice was cured” in the data set with T. brucei [1] (4×1.0 mg kg^−1 ip). Also, the “mean duration of survival” value in the data set on T. brucei [1] (4×1.0 mg kg^−1 ip, untreated 11.3 days) is 28 days. Besides, the curative effect result with T. brucei [2] (4×0.3 mg kg^−1 ip) and in the data set on T. brucei [2] (4×1.0 mg kg^−1 ip) was “curative effects” each time.

For the compound `CCCCCCCCCCCCCCCCOP(=O)([O-])OCC[N+](C)(C)C` [miltefosine], the IC50 in data set [3] (Leishmania donovani, read-out: L. donovani. axenic amastigotes [nM]) turned out to be 483 nM.

With leucinostatin Y, in data set [4], the “activity compared with leucinostatin A” value is recorded as “far less active”.

As to `Cc1nc(C(=O)N2CCC[C@H]2C(=O)N[C@@H](CCC2CCCCC2)C(=O)N[C@@H](CC(C)C)C(=O)NC(C)(C)C(=O)N[C@@H](CC(C)C)C(=O)N(C)[C@@H](CC(C)C)C(=O)NC(C)(C)C(=O)NC(C)(C)C(=O)NCCC(=O)NC2(CN(C)C)CCC2)co1` [Compound 3] ({Oxazole4CO(2-Me)}-P[hCha]L[Aib]L[NMeL][Aib][Aib][βAla]-{NH(1-CH2NMe2-cBu)}), the “TMRE fluorescence relative to control parasites” value in data set [5] is recorded as “no changes”. The MitoTracker mitochondrial staining result in data set [6] is reported as “no changes”. Besides, the figures for the IC50 in [7] and in [3] (setting [11]) were more than 2000 nM and 9260 nM, respectively.

Regarding `CCC(=O)C[C@H](O)C[C@@H](C)C[C@H](NC(=O)[C@@H]1C[C@H](C)CN1C(=O)/C=C/[C@@H](C)CC)C(=O)N[C@H](C(=O)NC(C)(C)C(=O)N[C@@H](CC(C)C)C(=O)N[C@@H](CC(C)C)C(=O)NC(C)(C)C(=O)NC(C)(C)C(=O)NCCC(=O)N[C@@H](C)CN(C)C)[C@H](O)C(C)C` [leucinostatin A (1 a), leucinostatin A] ({Hexenoyl(2E,4S-Me)}-[Pro(4S-Me)][X1][Leu(3R-OH)][Aib]LL[Aib][Aib][βAla]-{NH((S)CH(Me)CH2NMe2)}), the IC50 in the data set with Plasmodium falciparum was 0.4 to 0.9 nM; in data set [8] it was 0.4 nM; in data set [7], 23 nM; in [9] it was 9.8 nM; in data set [3] (setting [11]), 1.05 nM; with Trypanosoma brucei, 2.8 nM. The “TMRE fluorescence relative to control parasites” value in data set [5] is given as “concentration‐dependent decrease”. The “ip LD50” value in data set [10] is 1.1 mg/kg.
